FLuc inh counter: inhibits firefly luciferase, flagging false hits in luciferase inhibition screens; P08659; 200,000 compounds, 1.5% hits; inhibition, % at 10 µM; AID 1006; ATPLite firefly luciferase biochemical luminescence, 10 min;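 active = inhibition above about 50% when tested at 10 µM, limit read from the data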
Target sequence (P08659 whole entry, looked up): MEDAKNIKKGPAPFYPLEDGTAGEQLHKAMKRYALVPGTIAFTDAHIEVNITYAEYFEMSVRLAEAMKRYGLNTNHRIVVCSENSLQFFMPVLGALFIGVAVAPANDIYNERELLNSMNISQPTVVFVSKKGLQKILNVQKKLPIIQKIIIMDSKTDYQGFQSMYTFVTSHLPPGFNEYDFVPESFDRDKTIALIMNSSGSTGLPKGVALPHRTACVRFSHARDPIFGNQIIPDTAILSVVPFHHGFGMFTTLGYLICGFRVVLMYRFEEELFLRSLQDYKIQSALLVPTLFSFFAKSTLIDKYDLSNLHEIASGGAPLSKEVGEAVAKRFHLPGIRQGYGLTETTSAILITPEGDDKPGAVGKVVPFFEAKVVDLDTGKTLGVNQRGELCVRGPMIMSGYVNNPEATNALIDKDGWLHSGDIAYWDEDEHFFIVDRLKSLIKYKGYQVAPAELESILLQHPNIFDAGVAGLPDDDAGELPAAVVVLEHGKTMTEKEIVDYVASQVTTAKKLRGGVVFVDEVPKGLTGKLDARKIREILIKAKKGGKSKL
STAT1 activator: activators of IFN-gamma induced STAT1 signaling | 200,000 compounds, 2.6% hits | activation (% of control), % at 5.5 µM | NIH 3T3 STAT1-luciferase reporter, luminescence; 100% = IFN-gamma alone, no compound | AID 932;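 active = activation above the screen-wide mean activation plus 3 SD, cut at about 130% in these data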
STAT3 inh: inhibitors of IL-6 induced STAT3 signaling | inhibition, % at 5.5 µM | U3A cells, IL-6 STAT3-luciferase reporter, luminescence; host cell line lacks STAT1 | 190,000 compounds, 0.89% hits | AID 862;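 active = inhibition above the mean inhibition across all screened compounds plus 3 SD, cut at about 44% in these data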
STAT1 blocker: STAT1 signaling inhibition; NIH 3T3 STAT1-luciferase reporter, IFN-gamma, luminescence; inhibition, % at 5.5 µM; 200,000 compounds, 0.35% hits;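 active = inhibition above a set limit, the mean inhibition across all tested compounds plus 3 SD, cut at about 34% in these data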
FLuc stim CS: firefly luciferase counter-screen for stimulation assays; activation factor at 10 µM; ATPlite luciferase biochemical, luminescence, 10 min; 0 = ATP-free wells, 1 = DMSO control; 200,000 tested, under 10 active; AID 1027;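 active = luciferase activation factor, scaled between plate controls, of at least 2 with compound at 10 µM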
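test system = cell-free luciferase reagent | medium = PBS as buffer for the ATP substrate | dosing = test compounds dosed from 2 mM stocks in 100% DMSO | incubation = 10 min at ambient temperature | detection = luminescence measurement of luciferase light output | benchmarks = low control with PBS replacing ATP, high control enzyme plus ATP without compound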
STAT3 activator: activators of IL-6 induced STAT3 signaling. U3A cells, IL-6 STAT3-luciferase reporter, luminescence; 100% = signal with IL-6 EC80 alone. activation (% of control), % at 5.6 µM. 190,000 compounds, 0.91% hits;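 active = activation above the screen-wide mean of compound activation plus 3 SD, cut at about 130% in these data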
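Material: STAT3-luciferase reporter U3A cells. Controls: IL-6-treated wells, 100% activation. Read-out: % activation versus median of IL-6-stimulated wells. Probe or stimulus: IL-6 stimulus at 33 ng/mL final. Timing: compound 1 h, then IL-6 6 h at 37 °C. Signal: reporter luminescence signal.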
Each line names hits and unclear results; the compound was inactive in the other large screens. Sampled rows, rich in hits. Any-hit rate of the full collection: about 4.9%.

Cc1ccc(Cl)c2c1NC(=O)C2(O)CC(=O)c1ccc(F)cc1 (stereo not drawn)	none
COCCNC(=O)CN(C(=O)Cn1nnc2ccccc21)c1cc(C)cc(C)c1	none
CCN1C(=O)/C(=C/c2ccc(N3CCCC3)cc2)NC1=S	none
CCOc1ccc(C(=O)COC(=O)CC)cc1	FLuc inh counter 56
Cn1c(=O)c(C(=O)c2ccccc2)nc2ccccc21	none
Cc1ccc(/C=N\NC(=O)c2csnn2)cc1	FLuc inh counter 66, STAT1 activator 134
CCOC(=O)COc1c(/C=N\OC)cc(Cl)cc1OC	none
CCN1C(=O)N(C(C)=O)C2C1N(C(C)=O)C(=O)N2C(C)=O (stereo not drawn)	none
Cn1cnc2cc(NC(=O)c3ccc(Cl)cc3)ccc21	STAT1 activator 140
CN(C(=O)/C=C/c1cnc2ccccc2c1)C1CCCCC1	FLuc inh counter 62
O=C(NCCOc1ccccc1Cl)c1ncn[nH]1	none
CCC(C)NC(=O)CNC(=S)N(Cc1ccccc1F)C1CCCCC1 (stereo not drawn)	none
COC(=O)c1nn(-c2ccc3c(c2)OCO3)cc1O	none
CC(C)Sc1nnc(NC(=O)C2CC2)s1	none (no result: STAT1 activator, STAT3 inh, STAT1 blocker, STAT3 activator)
CCn1cc(CN2N=C(C)CC2c2ccccc2)c(C)n1 (stereo not drawn)	none
Cc1ccnc(NC(=S)NC(=O)c2ccco2)c1	FLuc inh counter 61, STAT1 activator 130
Cc1cc(C)c2c(N)c3ccccc3nc2n1	STAT1 activator 132
COc1ccc(/C=C/C(=O)c2ccc(OC)cc2OC)c(OC)c1	none (no result: STAT3 inh, STAT3 activator)
COc1ccc(-c2nc(-c3ccccc3OC)no2)cc1OC	STAT1 activator 132
COc1ccc(-c2nc(C3CCCCC3)no2)cc1OC	STAT1 activator 134
CC(=O)Nc1ccc2oc(-c3ccccc3)nc2c1	FLuc inh counter 70, STAT1 activator 150
C=CCN(Cc1nc(-c2ccc(OC)c(OC)c2)oc1C)C1CCS(=O)(=O)C1 (stereo not drawn)	none
COC(=O)C1CCN(Cc2ccc(OCCCN3CCN(c4ccc([N+](=O)[O-])cc4)CC3)cc2)CC1	none
CN(Cc1ccsc1)C(=O)CCc1nnc(CCCc2ccccc2)o1	STAT1 activator 133.3
O=C(NNC(=O)[C@@H]1CCCC[C@@H]1C(=O)O)Nc1ccccc1	none
CCOc1ccc(-c2nnc(N)s2)cc1	FLuc inh counter 58
O=C(NCCC1=CCCCC1)NC12CC3CC(CC(C3)C1)C2	STAT1 activator 144
O=C(Nc1ccccn1)c1cc2ccccc2o1	FLuc inh counter 95, STAT3 inh 89, STAT1 blocker 53
COc1ccc(-c2cc(=O)c3c(O)c(OC)c(O)cc3o2)cc1	FLuc inh counter 90 (no result: STAT3 inh, STAT3 activator)
Cc1ccc(C2NC(=O)NC3=C2CCc2ccccc23)cc1 (stereo not drawn)	STAT3 activator 134.1
COCCCNC(=O)CN(c1cc([N+](=O)[O-])ccc1OC)S(C)(=O)=O	none
Cc1ccc(S(=O)(=O)N2CCN(C(=O)CSc3ncc(C(F)(F)F)cc3Cl)CC2)cc1	FLuc inh counter 58
Cc1cc(=O)n2[nH]c(-c3ccc(Cl)cc3)cc2n1	STAT1 activator 143.2
CC(=O)N1CC=C2C(C#N)=C(N)C(C#N)(C#N)C(CCc3ccccc3)C2C1 (stereo not drawn)	none
CSc1ncccc1-c1nc2ccccc2[nH]1	none
COc1ccc(NC(=O)c2cccc(OS(=O)(=O)N(C)C)c2)cc1	FLuc inh counter 54
Cc1cc(C(=O)CN2CCCC(C)C2)c(C)n1-c1ccc(F)cc1 (stereo not drawn)	STAT1 activator 143
CCCC1=C(C(=O)OCC)C(c2ccc(OC)c(CSc3ccccn3)c2)C(C#N)=C(N)O1 (stereo not drawn)	none
CN1CCN(c2ccc(NC(=O)c3ccc4c(c3)OCCO4)cc2)CC1	STAT1 activator 132
Cc1cc(NC(=O)c2ccc(Cl)cc2)c(C)cc1O	FLuc inh counter 53
O=C(Nc1ccc(Br)cc1)c1cnccn1	none
COc1ccc(C)cc1NC(=O)NCc1ccc(F)cc1	FLuc inh counter 58
CCCC(=O)Nc1ccc(NC(=O)c2ccccn2)cn1	STAT1 activator 140.6
Oc1ccccc1-c1csc(-c2ccccc2)n1	STAT1 activator 131.1, STAT3 activator 169.5
COc1cccc(CC(=O)N2CCN(c3ccccc3[N+](=O)[O-])CC2)c1	none
CC1CC(C)CN(C(=O)c2cc3cc(Br)cc(Br)c3o2)C1 (stereo not drawn)	none
Clc1ccc(-n2ncc3c(NCc4ccccn4)ncnc32)cc1	STAT1 activator 149.6
Cc1cc(/C=C(\C#N)c2nc3ccccc3[nH]2)c(C)n1C	FLuc inh counter 78, STAT1 activator 142
NC(=O)[C@@H]1CCCN1Cc1nc(-c2cccs2)no1	none
O=C(NNC(=S)Nc1ccccc1)c1ccc2ncccc2c1	none
O=C(/C=C/Nc1ccccc1Oc1ccccc1)c1ccco1	none
C=CCN1CC2(c3ccccc3)CN(CC=C)CC(c3ccccc3)(C1)C2=O	none
N#C/C(=C\c1cc([N+](=O)[O-])c(N2CCOCC2)cc1N1CCOCC1)c1nc2ccccc2[nH]1	none
N#CC1=C(N)N(c2ncn[nH]2)C2=C(C(=O)CCC2)C1c1ccccc1 (stereo not drawn)	none
Cc1ccc(C)c(NC(=O)c2cc3ccccn3n2)c1	STAT1 activator 134.5
c1ccn2cc(CSC3=NCCS3)nc2c1	STAT1 activator 130
Cc1ccc(-n2ncc(N(C)C)c(Cl)c2=O)cc1	STAT1 activator 132
Cc1ccc(S(=O)(=O)N2CCCCC2)cc1NC(=O)C1CCCO1 (stereo not drawn)	none
COc1cc(SC)ccc1C(=O)Nc1ccccc1	STAT1 activator 135.3
Cc1cc(Cl)ccc1Oc1ncnc2onc(C)c12	none
COC(=O)Cc1ccc(NC(=O)c2ccccc2Br)cc1	none
COc1ccccc1/C=C/C=N/NC(=O)c1ccc2nc[nH]c2c1	none
CCOc1ccc(C(=O)Nc2nnn(CC)n2)cc1	FLuc inh counter 60.5
CC1CN(c2ncnc3c2cnn3-c2ccc(Cl)cc2)CC(C)O1 (stereo not drawn)	STAT1 activator 147
O=C(COC(=O)C1CCN(S(=O)(=O)c2cccc3cccnc23)CC1)c1ccccc1	none
O=C(c1ccco1)N1CCN(C(=O)c2cc(-c3ccccn3)nc3ccc(Cl)cc23)CC1	STAT3 activator 135
Cc1ccc(/C(N)=N/OC(=O)Cc2cccs2)cc1	STAT1 activator 149.6
CCC(C)NC(=O)COC(=O)c1oc2ccccc2c1CSc1ccc(Cl)cc1 (stereo not drawn)	none
COc1ccc(-c2noc(-c3ccccc3C(=O)Nc3cccc(OC)c3)n2)cc1	none
COc1ccc(-c2cc(C(=O)N3CCN(c4ccccc4)CC3)c3ccccc3n2)cc1	FLuc inh counter 64
O=C(N/N=C/c1c[nH]c2ccccc12)c1cc(-c2ccccc2)n[nH]1	none
CN(C)c1ccc(-n2cc3c(=O)n(C)c(=O)n(C)c3c2)cc1	STAT1 activator 134
CCOC(=O)c1nn(-c2ccc3c(c2)OCCO3)cc1O	FLuc inh counter 84
Cc1cc(C(=O)N/N=C/c2ccco2)c2ccccc2n1	none
O=C(Oc1ccccc1)c1ccc(NC(=O)c2ccco2)cc1	STAT1 activator 136.2
Cc1nn(C)c(C(=O)N/N=C/c2ccc(Br)cc2)c1Cl	none
O=C(OCc1nc2ccccc2s1)c1ccccc1O	none

Compound activity (PubChem)
